Test results: ChEMBL document CHEMBL4184148 (Bioorg Med Chem Lett, 2017)

What was measured:
[1] = tested on: Hepatocyte growth factor receptor (Homo sapiens), P08581 [M1250T]; assay: Binding affinity to human partial length MET M1250T mutant (D1010 to S1367 residues) expressed in Escherichia coli BL21 at 1 uM by Kinomescan method relative to control
[2] = tested on: Tyrosine-protein kinase ABL1 (Homo sapiens), P00519 [H396P]; assay: Binding affinity to human phosphorylated ABL1 H396P mutant (S229 to K512 residues) expressed in HEK293 cells at 1 uM by Kinomescan method relative to control; assay type: cell-based
[3] = molecular target: Casein kinase I isoform gamma-1 (Homo sapiens) (UniProt Q9HCP0); assay: Binding affinity to wild-type human partial length CSNK1G1 (T15 to S353 residues) expressed in Escherichia coli BL21 at 1 uM by Kinomescan method relative to control
[4] = molecular target: Tyrosine-protein kinase receptor Tie-1 (Homo sapiens) (UniProt P35590); assay: Binding affinity to wild-type human partial length TIE1 (T819 to A1138 residues) expressed in Escherichia coli BL21 at 1 uM by Kinomescan method relative to control
[5] = molecular target: Serine/threonine-protein kinase OSR1 (Homo sapiens) (UniProt O95747); assay: Binding affinity to wild-type human full length OSR1 (M1 to S527 residues) expressed in HEK293 cells at 1 uM by Kinomescan method relative to control; assay type: cell-based
Method in brief: (§1)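 Kinome-wide competition binding panel run by an outside provider, with each compound tested at a single concentration. Activity is read against the kinase panel.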

[6] = molecular target: Cyclin-G-associated kinase (Homo sapiens) (UniProt O14976); assay: Binding affinity to wild-type human partial length GAK (G13 to Y338 residues) expressed in Escherichia coli BL21 at 1 uM by Kinomescan method relative to control
[7] = molecular target: Calcium/calmodulin-dependent protein kinase kinase 1 (Homo sapiens) (UniProt Q8N5S9); assay: Binding affinity to wild-type human partial length CAMKK1 (R65 to E414 residues) expressed in Escherichia coli BL21 at 1 uM by Kinomescan method relative to control
[8] = tested on: Mast/stem cell growth factor receptor Kit (Homo sapiens), P10721 [A829P]; assay: Binding affinity to human partial length KIT A829P mutant (I571 to D952 residues) expressed in HEK293 cells at 1 uM by Kinomescan method relative to control; assay type: cell-based
[9] = molecular target: Serine/threonine-protein kinase PLK1 (Homo sapiens) (UniProt P53350); assay: Binding affinity to wild-type human partial length PLK1 (A33 to F325 residues) expressed in HEK293 cells at 1 uM by Kinomescan method relative to control; assay type: cell-based
[10] = molecular target: Calcium/calmodulin-dependent protein kinase type 1D (Homo sapiens) (UniProt Q8IU85); assay: Binding affinity to wild-type human partial length CAMK1D (M1 to K299 residues) expressed in Escherichia coli BL21 at 1 uM by Kinomescan method relative to control
[11] = molecular target: Mitogen-activated protein kinase 14 (Homo sapiens) (UniProt Q16539); assay: Binding affinity to wild-type human full length p38-alpha (M1 to S360 residues) expressed in Escherichia coli BL21 at 1 uM by Kinomescan method relative to control; method in brief: as §1
[12] = molecular target: Cyclin-dependent kinase-like 1 (Homo sapiens) (UniProt Q00532); assay: Binding affinity to wild-type human full length CDKL1 (M1 to I358 residues) expressed in HEK293 cells at 1 uM by Kinomescan method relative to control; assay type: cell-based
Method in brief: (§2)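 Run as one kinome-wide competition binding panel with each compound at a single fixed concentration. Results were plotted as a kinome-wide selectivity map.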

[13] = molecular target: Cyclin-dependent kinase 9 (Homo sapiens) (UniProt P50750); assay: Binding affinity to wild-type human full length CDK9 (M1 to F372 residues) expressed in Escherichia coli BL21 at 1 uM by Kinomescan method relative to control; method in brief: as §2
[14] = tested on: Epidermal growth factor receptor (Homo sapiens), P00533 [T790M]; assay: Binding affinity to human partial length EGFR T790M mutant (R669 to G1022 residues) expressed in HEK293 cells at 1 uM by Kinomescan method relative to control; assay type: cell-based
[15] = molecular target: Dual specificity tyrosine-phosphorylation-regulated kinase 1A (Homo sapiens) (UniProt Q13627); assay: Binding affinity to wild-type human partial length DYRK1A (H129 to S509 residues) expressed in HEK293 cells at 1 uM by Kinomescan method relative to control; assay type: cell-based
[16] = molecular target: 3-phosphoinositide-dependent protein kinase 1 (Homo sapiens) (UniProt O15530); assay: Binding affinity to wild-type human full length PDPK1 (M1 to Q556 residues) expressed in Escherichia coli BL21 at 1 uM by Kinomescan method relative to control; method in brief: as §1
[17] = molecular target: Serine/threonine-protein kinase PAK 6 (Homo sapiens) (UniProt Q9NQU5); assay: Binding affinity to wild-type human partial length PAK6 (N298 to C681 residues) expressed in Escherichia coli BL21 at 1 uM by Kinomescan method relative to control
[18] = tested on: Phosphatidylinositol 4,5-bisphosphate 3-kinase catalytic subunit alpha isoform (Homo sapiens), P42336 [H1047L]; assay: Binding affinity to human partial length PIK3CA H1047L mutant (R108 to N1068 residues) expressed in HEK293 cells at 1 uM by Kinomescan method relative to control; assay type: cell-based
[19] = molecular target: High affinity nerve growth factor receptor (Homo sapiens) (UniProt P04629); assay: Binding affinity to wild-type human partial length TRKA (G475 to G790 residues) expressed in HEK293 cells at 1 uM by Kinomescan method relative to control; assay type: cell-based
[20] = tested on: Phosphatidylinositol 4,5-bisphosphate 3-kinase catalytic subunit alpha isoform (Homo sapiens), P42336 [E545K]; assay: Binding affinity to human partial length PIK3CA E545K mutant (R108 to N1068 residues) expressed in HEK293 cells at 1 uM by Kinomescan method relative to control; assay type: cell-based
[21] = molecular target: Cyclin-dependent kinase 2 (Homo sapiens) (UniProt P24941); assay: Binding affinity to wild-type human full length CDK2 (M1 to L298 residues) expressed in Escherichia coli BL21 at 1 uM by Kinomescan method relative to control
[22] = tested on: Tyrosine-protein kinase ABL1 (Homo sapiens), P00519 [T315I]; assay: Binding affinity to human phosphorylated ABL1 T315I mutant (S229 to K512 residues) expressed in HEK293 cells at 1 uM by Kinomescan method relative to control; assay type: cell-based
[23] = molecular target: Mitogen-activated protein kinase kinase kinase kinase 2 (Homo sapiens) (UniProt Q12851); assay: Binding affinity to wild-type human partial length MAP4K2 (M1 to G318 residues) expressed in HEK293 cells at 1 uM by Kinomescan method relative to control; assay type: cell-based
[24] = molecular target: Serine/threonine-protein kinase NLK (Homo sapiens) (UniProt Q9UBE8); assay: Binding affinity to wild-type human full length NLK (M13 to E527 residues) expressed in Escherichia coli BL21 at 1 uM by Kinomescan method relative to control; method in brief: as §1
[25] = molecular target: Casein kinase I isoform alpha-like (Homo sapiens) (UniProt Q8N752); assay: Binding affinity to wild-type human full length CSNK1A1L (M1 to N337 residues) expressed in Escherichia coli BL21 at 1 uM by Kinomescan method relative to control; method in brief: as §2

Chain of Cyclin-G-associated kinase (Homo sapiens) (O14976 whole entry, the tested form may be a part): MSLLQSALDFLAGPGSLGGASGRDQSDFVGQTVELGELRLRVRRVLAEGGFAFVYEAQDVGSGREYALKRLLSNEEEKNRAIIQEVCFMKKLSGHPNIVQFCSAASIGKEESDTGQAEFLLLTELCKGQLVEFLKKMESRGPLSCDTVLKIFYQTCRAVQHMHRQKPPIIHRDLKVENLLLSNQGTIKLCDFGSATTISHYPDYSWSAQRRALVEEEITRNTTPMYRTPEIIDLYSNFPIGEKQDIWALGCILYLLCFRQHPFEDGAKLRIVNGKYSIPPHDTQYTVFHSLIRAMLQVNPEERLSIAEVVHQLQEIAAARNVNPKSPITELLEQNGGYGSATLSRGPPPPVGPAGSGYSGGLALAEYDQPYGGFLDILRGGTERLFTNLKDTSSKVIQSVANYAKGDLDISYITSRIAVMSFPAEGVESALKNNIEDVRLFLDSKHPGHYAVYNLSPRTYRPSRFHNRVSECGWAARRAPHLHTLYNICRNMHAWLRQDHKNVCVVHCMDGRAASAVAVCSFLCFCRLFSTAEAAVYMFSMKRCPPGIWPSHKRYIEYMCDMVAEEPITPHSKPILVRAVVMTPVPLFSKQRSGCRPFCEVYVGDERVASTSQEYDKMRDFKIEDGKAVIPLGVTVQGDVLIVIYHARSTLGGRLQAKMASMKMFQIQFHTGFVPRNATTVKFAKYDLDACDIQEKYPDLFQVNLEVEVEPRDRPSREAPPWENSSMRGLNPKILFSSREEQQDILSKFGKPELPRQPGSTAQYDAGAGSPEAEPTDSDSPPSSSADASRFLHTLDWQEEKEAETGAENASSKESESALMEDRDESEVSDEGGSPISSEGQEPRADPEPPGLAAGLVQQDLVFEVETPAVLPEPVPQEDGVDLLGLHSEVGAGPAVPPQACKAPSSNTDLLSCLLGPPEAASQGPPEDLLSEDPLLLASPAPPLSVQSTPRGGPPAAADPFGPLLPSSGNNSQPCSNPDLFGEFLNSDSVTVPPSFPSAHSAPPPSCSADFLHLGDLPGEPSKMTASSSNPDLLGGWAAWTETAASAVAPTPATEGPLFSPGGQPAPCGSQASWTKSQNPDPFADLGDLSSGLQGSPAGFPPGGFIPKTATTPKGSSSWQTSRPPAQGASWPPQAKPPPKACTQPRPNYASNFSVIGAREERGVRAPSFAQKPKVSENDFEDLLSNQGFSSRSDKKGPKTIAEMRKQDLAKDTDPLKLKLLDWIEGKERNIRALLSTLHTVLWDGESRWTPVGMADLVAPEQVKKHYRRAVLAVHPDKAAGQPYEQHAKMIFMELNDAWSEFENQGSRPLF
Chain of Tyrosine-protein kinase receptor Tie-1 (Homo sapiens) (P35590 whole entry, the tested form may be a part): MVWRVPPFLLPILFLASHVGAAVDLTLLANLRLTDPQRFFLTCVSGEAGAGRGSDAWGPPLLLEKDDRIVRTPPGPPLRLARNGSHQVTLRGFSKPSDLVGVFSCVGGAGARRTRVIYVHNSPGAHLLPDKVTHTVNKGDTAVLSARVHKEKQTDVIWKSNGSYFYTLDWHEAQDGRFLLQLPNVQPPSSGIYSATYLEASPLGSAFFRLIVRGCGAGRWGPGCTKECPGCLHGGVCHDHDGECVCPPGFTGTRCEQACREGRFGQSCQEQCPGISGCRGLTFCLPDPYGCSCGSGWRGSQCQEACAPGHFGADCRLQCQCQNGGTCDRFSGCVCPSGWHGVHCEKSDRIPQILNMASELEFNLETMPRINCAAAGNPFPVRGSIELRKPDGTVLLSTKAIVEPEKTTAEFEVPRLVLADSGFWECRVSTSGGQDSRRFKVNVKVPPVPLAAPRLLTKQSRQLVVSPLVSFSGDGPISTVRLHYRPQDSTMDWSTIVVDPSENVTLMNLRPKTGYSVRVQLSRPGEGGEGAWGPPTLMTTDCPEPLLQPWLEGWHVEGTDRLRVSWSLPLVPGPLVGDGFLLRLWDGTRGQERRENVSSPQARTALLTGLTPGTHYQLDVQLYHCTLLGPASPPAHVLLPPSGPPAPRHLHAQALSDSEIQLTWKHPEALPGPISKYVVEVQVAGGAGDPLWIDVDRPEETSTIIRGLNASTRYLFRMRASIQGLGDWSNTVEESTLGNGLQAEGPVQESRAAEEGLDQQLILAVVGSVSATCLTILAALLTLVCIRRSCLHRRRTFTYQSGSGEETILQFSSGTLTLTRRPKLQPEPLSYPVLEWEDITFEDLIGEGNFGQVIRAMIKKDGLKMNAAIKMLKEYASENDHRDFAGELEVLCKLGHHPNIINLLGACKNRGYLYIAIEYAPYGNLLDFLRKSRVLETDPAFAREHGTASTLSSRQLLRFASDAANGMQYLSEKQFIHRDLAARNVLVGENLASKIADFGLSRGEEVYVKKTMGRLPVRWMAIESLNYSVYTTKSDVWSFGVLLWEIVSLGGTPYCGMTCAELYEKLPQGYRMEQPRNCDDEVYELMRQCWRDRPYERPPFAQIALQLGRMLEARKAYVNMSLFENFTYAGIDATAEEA
Chain of Cyclin-dependent kinase 9 (Homo sapiens) (P50750 whole entry, the tested form may be a part): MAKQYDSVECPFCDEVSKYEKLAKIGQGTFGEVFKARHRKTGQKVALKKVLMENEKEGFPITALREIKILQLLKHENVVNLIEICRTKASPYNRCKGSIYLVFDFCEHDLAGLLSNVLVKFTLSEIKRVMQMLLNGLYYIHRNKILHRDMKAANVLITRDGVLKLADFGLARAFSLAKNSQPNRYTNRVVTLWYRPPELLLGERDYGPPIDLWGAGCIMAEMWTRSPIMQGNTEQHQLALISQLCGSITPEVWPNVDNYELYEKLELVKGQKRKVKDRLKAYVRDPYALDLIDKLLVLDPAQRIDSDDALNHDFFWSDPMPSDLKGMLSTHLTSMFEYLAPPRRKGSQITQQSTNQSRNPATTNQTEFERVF
Chain of Calcium/calmodulin-dependent protein kinase type 1D (Homo sapiens) (Q8IU85 whole entry, looked up, the tested form may be a part): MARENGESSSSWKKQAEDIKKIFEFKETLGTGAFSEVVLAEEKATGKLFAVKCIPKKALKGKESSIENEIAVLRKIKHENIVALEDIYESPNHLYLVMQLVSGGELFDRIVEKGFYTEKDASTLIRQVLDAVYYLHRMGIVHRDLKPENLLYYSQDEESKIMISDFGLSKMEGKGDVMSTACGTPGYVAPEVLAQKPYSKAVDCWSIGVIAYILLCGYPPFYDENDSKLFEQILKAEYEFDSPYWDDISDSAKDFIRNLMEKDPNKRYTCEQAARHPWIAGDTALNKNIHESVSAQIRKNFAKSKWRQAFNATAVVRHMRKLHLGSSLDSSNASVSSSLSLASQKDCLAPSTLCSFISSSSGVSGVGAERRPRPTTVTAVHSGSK
Chain of Mast/stem cell growth factor receptor Kit (Homo sapiens), P10721 [A829P] (P10721 whole entry A829P, the tested form may be a part): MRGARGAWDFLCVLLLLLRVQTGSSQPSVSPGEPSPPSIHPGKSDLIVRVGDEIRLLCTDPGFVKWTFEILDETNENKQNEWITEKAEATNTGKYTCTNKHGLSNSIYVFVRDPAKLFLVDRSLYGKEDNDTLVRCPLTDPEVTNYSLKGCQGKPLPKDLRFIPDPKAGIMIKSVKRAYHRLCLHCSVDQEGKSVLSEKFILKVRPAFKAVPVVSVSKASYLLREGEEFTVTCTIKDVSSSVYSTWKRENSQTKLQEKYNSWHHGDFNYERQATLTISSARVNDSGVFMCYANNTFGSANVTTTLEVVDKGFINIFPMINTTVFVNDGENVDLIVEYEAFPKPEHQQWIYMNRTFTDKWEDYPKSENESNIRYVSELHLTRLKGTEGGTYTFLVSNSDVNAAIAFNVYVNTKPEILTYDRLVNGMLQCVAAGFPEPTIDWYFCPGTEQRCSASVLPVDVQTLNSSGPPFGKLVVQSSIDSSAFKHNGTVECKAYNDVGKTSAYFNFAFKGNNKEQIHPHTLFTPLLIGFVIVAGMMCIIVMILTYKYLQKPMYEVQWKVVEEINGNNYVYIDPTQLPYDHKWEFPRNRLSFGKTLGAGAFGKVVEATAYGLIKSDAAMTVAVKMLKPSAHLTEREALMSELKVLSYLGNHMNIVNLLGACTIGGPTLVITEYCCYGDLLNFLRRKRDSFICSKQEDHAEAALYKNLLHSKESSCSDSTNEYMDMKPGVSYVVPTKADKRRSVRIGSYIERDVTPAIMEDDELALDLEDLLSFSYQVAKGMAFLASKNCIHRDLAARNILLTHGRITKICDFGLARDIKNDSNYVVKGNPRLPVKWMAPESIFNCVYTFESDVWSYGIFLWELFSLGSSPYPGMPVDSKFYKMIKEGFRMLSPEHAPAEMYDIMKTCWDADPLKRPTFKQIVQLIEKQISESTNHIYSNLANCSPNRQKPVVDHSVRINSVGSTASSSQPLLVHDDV
Chain of Serine/threonine-protein kinase PLK1 (Homo sapiens) (P53350 whole entry, the tested form may be a part): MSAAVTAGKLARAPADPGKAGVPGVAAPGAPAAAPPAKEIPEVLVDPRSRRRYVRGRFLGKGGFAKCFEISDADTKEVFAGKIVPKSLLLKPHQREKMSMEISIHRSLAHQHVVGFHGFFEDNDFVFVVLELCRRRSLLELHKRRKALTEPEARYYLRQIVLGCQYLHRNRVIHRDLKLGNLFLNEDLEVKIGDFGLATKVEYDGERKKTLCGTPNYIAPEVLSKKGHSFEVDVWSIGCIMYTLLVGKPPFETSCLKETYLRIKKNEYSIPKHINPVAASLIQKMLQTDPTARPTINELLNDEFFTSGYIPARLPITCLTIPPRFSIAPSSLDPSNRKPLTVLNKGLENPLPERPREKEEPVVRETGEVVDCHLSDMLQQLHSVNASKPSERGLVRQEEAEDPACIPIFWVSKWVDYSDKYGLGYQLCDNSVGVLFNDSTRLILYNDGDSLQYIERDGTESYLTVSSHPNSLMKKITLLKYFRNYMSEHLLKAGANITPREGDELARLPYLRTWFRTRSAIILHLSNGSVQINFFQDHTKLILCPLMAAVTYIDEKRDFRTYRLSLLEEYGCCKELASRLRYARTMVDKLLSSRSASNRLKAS

Compound | Activity [1] [%] | Activity [2] [%] | Activity [3] [%] | Activity [4] [%] | Activity [5] [%] | Activity [6] [%] | Activity [7] [%] | Activity [8] [%] | Activity [9] [%] | Activity [10] [%] | Activity [11] [%] | Activity [12] [%] | Activity [13] [%] | Activity [14] [%] | Activity [15] [%] | Activity [16] [%] | Activity [17] [%] | Activity [18] [%] | Activity [19] [%] | Activity [20] [%] | also measured
CCC(=O)Nc1ccc(C(=O)Nc2ccc(Nc3ncc4c(n3)N(C)c3ccc(C)cc3C(=O)N4C)cc2)cc1 | 93 | 64 | 100 | 88 | 90 | 99 | 100 | 54 | 100 | 88 | 100 | 88 | 97 | 78 | 73 | 96 | 94 | 70 | 78 | 76 | Activity [21]: 97%; Activity [22]: 100%; Activity [23]: 97%; Activity [24]: 100%; Activity [25]: 97%
C=CC(=O)Nc1ccc(C(=O)Nc2ccc(Nc3ncc4c(n3)N(C)c3ccc(C)cc3C(=O)N4C)cc2)cc1 | 93 | 91 | 100 | 96 | 99 | 82 | 100 | 99 | 91 | 100 | 100 | 92 | 97 | 79 | 96 | 100 | 91 | 63 | 79 | 72 | Activity [21]: 100%; Activity [22]: 99%; Activity [23]: 92%; Activity [24]: 81%; Activity [25]: 95%
